Experimental data from PMC3760280 (Structure (London, England : 1993), 2013).
Like-named read-outs stand apart in the source and are kept apart here. Square brackets hold non-standard residues; d marks the D form. Peptide text beside a SMILES is read from it. * marks the point of attachment. FITC = O=C1OC2(c3ccc(O)cc3Oc3cc(O)ccc32)c2ccc(NC(=S)*)cc21; pT = C[C@@H](OP(=O)(O)O)[C@H](N)C(=O)O; pS = N[C@@H](COP(=O)(O)O)C(=O)O

Assays:
GST-TopBP1 BRCT5 = GST-TopBP1 BRCT5 (Homo sapiens, UniProt Q92547); experiment: Fluorescence polarization; assay type: binding
Summary of the method: (§1)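 Human TopBP1 GST fusions of BRCT4/5 (549–746) or BRCT5 (641–746), wild type or point mutants, were expressed in E. coli BL21-Gold and glutathione-affinity purified. Plates sat 15 min at room temperature, then FP was read at ex 485/em 538 nm. Kd was curve-fitted and averaged over ≥3 independent titrations.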

[1] = molecular target: GST-BRCT5 R681E/K682E (TopBP1) (Homo sapiens, UniProt Q92547, K682E/R681E); experiment: Fluorescence polarization; assay type: binding
Sequence of GST-BRCT5 R681E/K682E (TopBP1) (Q92547 641-746 R681E/K682E): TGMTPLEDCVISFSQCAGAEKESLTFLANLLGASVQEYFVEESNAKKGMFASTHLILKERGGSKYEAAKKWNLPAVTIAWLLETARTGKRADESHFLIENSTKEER
Summary of the method: as §1

GST-BRCT5 K704A (TopBP1) = GST-BRCT5 K704A (TopBP1) (Homo sapiens, UniProt Q92547, K704A); experiment: Fluorescence polarization; assay type: binding
Sequence of GST-BRCT5 K704A (TopBP1) (Q92547 641-746 K704A): as the sequence (Q92547 641-746 R681E/K682E) above, with E41R, E42K, K64A counted along it
Summary of the method: as §1

GST-TopBP1 BRCT4/5 = GST-TopBP1 BRCT4/5 (Homo sapiens, UniProt Q92547); experiment: Fluorescence polarization; assay type: binding
Summary of the method: as §1

[2] = molecular target: T1, FITC-labeled non-phosphorylated MDC1 consensus SDT peptide FITC-…-NH2; experiment: fluorescence polarisation
T1 chain: GFIDSDTDVEEE

[3] = molecular target: T2, FITC-labeled MDC1 consensus SDT di-phospho-peptide FITC-GFIDpSDpTDVEEE-NH2; experiment: fluorescence polarisation
T2 chain: GFIDSDTDVEEE

[4] = molecular target: T3, FITC-labeled MDC1 SDT di-phospho-peptide with +2 Val to Asp, FITC-GFIDpSDpTDDEEE-NH2; experiment: fluorescence polarisation
T3 chain: GFIDSDTDDEEE

[5] = molecular target: T4, FITC-labeled pThr MDC1 consensus SDT peptide FITC-GFIDSDpTDVEEE-NH2; experiment: fluorescence polarisation
T4 chain: GFIDSDTDVEEE

[6] = molecular target: T5, FITC-labeled pSer MDC1 consensus SDT peptide FITC-GFIDpSDTDVEEE-NH2; experiment: fluorescence polarisation
T5 chain: GFIDSDTDVEEE

[7] = molecular target: T6, FITC-labeled MDC1 consensus SDT di-phospho-peptide FITC-GFIDpSDpTDVEEE-NH2; experiment: fluorescence polarisation
T6 peptide: {FITC}-GFID[pS]D[pT]DVEEE-NH2

CC[C@H](C)[C@H](NC(=O)[C@H](Cc1ccccc1)NC(=O)CNC(=S)Nc1ccc2c(c1)C(=O)OC21c2ccc(O)cc2Oc2cc(O)ccc21)C(=O)N[C@@H](CC(=O)O)C(=O)N[C@@H](CO)C(=O)N[C@@H](CC(=O)O)C(=O)N[C@H](C(=O)N[C@@H](CC(=O)O)C(=O)N[C@H](C(=O)N[C@@H](CCC(=O)O)C(=O)N[C@@H](CCC(=O)O)C(=O)N[C@@H](CCC(=O)O)C(N)=O)C(C)C)[C@@H](C)O [FITC-GFIDSDTDVEEE-NH2] ({FITC}-GFIDSDTDVEEE-NH2)
Kd (GST-TopBP1 BRCT5): 310 ± 70 µM

CC[C@H](C)[C@H](NC(=O)[C@H](Cc1ccccc1)NC(=O)CNC(=S)Nc1ccc2c(c1)C(=O)OC21c2ccc(O)cc2Oc2cc(O)ccc21)C(=O)N[C@@H](CC(=O)O)C(=O)N[C@@H](CO)C(=O)N[C@@H](CC(=O)O)C(=O)N[C@H](C(=O)N[C@@H](CC(=O)O)C(=O)N[C@H](C(=O)N[C@@H](CCC(=O)O)C(=O)N[C@@H](CCC(=O)O)C(=O)N[C@@H](CCC(=O)O)C(N)=O)C(C)C)[C@@H](C)OP(=O)(O)O [FITC-GFIDSDpTDVEEE-NH2] ({FITC}-GFIDSD[pT]DVEEE-NH2)
Kd (GST-TopBP1 BRCT5): 98 ± 9 µM

CC[C@H](C)[C@H](NC(=O)[C@H](Cc1ccccc1)NC(=O)CNC(=S)Nc1ccc2c(c1)C(=O)OC21c2ccc(O)cc2Oc2cc(O)ccc21)C(=O)N[C@@H](CC(=O)O)C(=O)N[C@@H](COP(=O)(O)O)C(=O)N[C@@H](CC(=O)O)C(=O)N[C@H](C(=O)N[C@@H](CC(=O)O)C(=O)N[C@H](C(=O)N[C@@H](CCC(=O)O)C(=O)N[C@@H](CCC(=O)O)C(=O)N[C@@H](CCC(=O)O)C(N)=O)C(C)C)[C@@H](C)O [FITC-GFIDpSDTDVEEE-NH2] ({FITC}-GFID[pS]DTDVEEE-NH2)
Kd (GST-TopBP1 BRCT5): 105 ± 9 µM

CC[C@H](C)[C@H](NC(=O)[C@H](Cc1ccccc1)NC(=O)CNC(=S)Nc1ccc2c(c1)C(=O)OC21c2ccc(O)cc2Oc2cc(O)ccc21)C(=O)N[C@@H](CC(=O)O)C(=O)N[C@@H](COP(=O)(O)O)C(=O)N[C@@H](CC(=O)O)C(=O)N[C@H](C(=O)N[C@@H](CC(=O)O)C(=O)N[C@@H](CC(=O)O)C(=O)N[C@@H](CCC(=O)O)C(=O)N[C@@H](CCC(=O)O)C(=O)N[C@@H](CCC(=O)O)C(N)=O)[C@@H](C)OP(=O)(O)O [FITC-GFIDpSDpTDDEEE-NH2] ({FITC}-GFID[pS]D[pT]DDEEE-NH2)
Kd (GST-TopBP1 BRCT5): 24 ± 3 µM

CC[C@H](C)[C@H](NC(=O)[C@H](Cc1ccccc1)NC(=O)CNC(=S)Nc1ccc2c(c1)C(=O)OC21c2ccc(O)cc2Oc2cc(O)ccc21)C(=O)N[C@@H](CC(=O)O)C(=O)N[C@@H](COP(=O)(O)O)C(=O)N[C@@H](CC(=O)O)C(=O)N[C@H](C(=O)N[C@@H](CC(=O)O)C(=O)N[C@H](C(=O)N[C@@H](CCC(=O)O)C(=O)N[C@@H](CCC(=O)O)C(=O)N[C@@H](CCC(=O)O)C(N)=O)C(C)C)[C@@H](C)OP(=O)(O)O [FITC-GFIDpSDpTDVEEE-NH2] ({FITC}-GFID[pS]D[pT]DVEEE-NH2)
Kd (GST-TopBP1 BRCT5): 28 ± 4 µM | Kd [1]: 280 ± 60 µM | Kd (GST-BRCT5 K704A (TopBP1)): 210 ± 50 µM | Kd (GST-TopBP1 BRCT4/5): 27 ± 4 µM

B1: GST-TopBP1 BRCT5 (641-746), Q92547 641-746 (domain or fragment)
chain: TGMTPLEDCVISFSQCAGAEKESLTFLANLLGASVQEYFVRKSNAKKGMFASTHLILKERGGSKYEAAKKWNLPAVTIAWLLETARTGKRADESHFLIENSTKEER
modifications: not checked
Kd [2]: 310 µM | Kd [3]: 28 µM | Kd [4]: 24 µM | Kd [5]: 98 µM | Kd [6]: 105 µM

B2: GST-TopBP1 BRCT4/5 (549-746) (domain or fragment)
chain: EEGLFSQKSFLVLGFSNENESNIANIIKENAGKIMSLLSRTVADYAVVPLLGCEVEATVGEVVTNTWLVTCIDYQTLFDPKSNPLFTPVPVMTGMTPLEDCVISFSQCAGAEKESLTFLANLLGASVQEYFVRKSNAKKGMFASTHLILKERGGSKYEAAKKWNLPAVTIAWLLETARTGKRADESHFLIENSTKEER
Kd [7]: 27 ± 4 µM
